Reference: ChEMBL document CHEMBL3351523 (Bioorg Med Chem, 2014)

Tests used:
Human alphaherpesvirus 1 = test: Antiviral activity against HSV1 infected in african green monkey Vero 76 cells assessed as reduction in plaque number after 3 days by plaque reduction assay; format: functional, organism-based; conditions: Human alphaherpesvirus 1, Vero, 72 h
Yellow fever virus = test: Antiviral activity against Yellow fever virus infected in BHK21 cells assessed as inhibition of virus-induced cytopathogenicity after 3 to 4 days by MTT assay; format: functional, organism-based; conditions: BHK-21
Vaccinia virus = test: Antiviral activity against Vaccinia Virus infected in african green monkey Vero 76 cells assessed as reduction in plaque number after 3 days by plaque reduction assay; format: functional, organism-based; conditions: Orthopoxvirus vaccinia, 72 h
Poliovirus 1 = test: Antiviral activity against Poliovirus type 1 Sabin strain infected in african green monkey Vero 76 cells assessed as reduction in plaque number after 2 days by plaque reduction assay; format: functional, organism-based; conditions: Enterovirus C, 48 h
[1] = Cytotoxicity against mock-infected african green monkey Vero 76 cells after 48 to 96 hrs by MTT assay; format: cell-based; conditions: chlorocebus sabaeus, mock-infected Vero 76 cells
[2] = Cytotoxicity against mock-infected human MT4 cells after 96 hrs by MTT assay; format: cell-based
In short: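 Exponentially growing MT-4 cells were seeded at 1 × 10^5 cells/mL in RPMI-1640 with 10% FBS and held at 37 °C, 5% CO2 with serial compound dilutions. Viability was read by MTT after 96 h. CC50 from linear regression against untreated controls.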

[3] = tested on: Respiratory syncytial virus; test: Antiviral activity against Respiratory syncytial virus infected in african green monkey Vero 76 cells assessed as reduction in plaque number after 5 days by plaque reduction assay; format: functional, organism-based; conditions: human respiratory syncytial virus, 120 h
[4] = tested on: Vesicular stomatitis virus; test: Antiviral activity against Vesicular stomatitis virus infected in african green monkey Vero 76 cells assessed as reduction in plaque number after 2 days by plaque reduction assay; format: functional, organism-based; conditions: 48 h
[5] = Selectivity index, ratio of CC50 for african green monkey Vero 76 cells to EC50 for Coxsackievirus B5; format: toxicity, cell-based; conditions: read-out: Ratio CC50/EC50
In short: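 Mock-infected Vero-76 cells were tested in parallel on the same 24-well plates as the plaque assays (seeding 4 × 10^5 cells/mL, D-MEM with FBS), with serial compound dilutions at 37 °C, 5% CO2. Viability was read after 48–96 h by crystal violet staining. CC50 by linear regression; selectivity index = Vero-76 CC50/EC50 for CVB-5 or RSV.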

Coxsackievirus B5 = test: Antiviral activity against Coxsackievirus B5 infected in african green monkey Vero 76 cells assessed as reduction in plaque number after 3 days by plaque reduction assay; format: functional, organism-based; conditions: Enterovirus B, 72 h
Reovirus sp. = test: Antiviral activity against Reovirus type-1 infected in BHK21 cells assessed as inhibition of virus-induced cytopathogenicity after 3 to 4 days by MTT assay; format: functional, organism-based; conditions: BHK-21
[6] = Cytotoxicity against mock-infected MDBK cells after 48 to 96 hrs by MTT assay; format: cell-based, Bos taurus; conditions: cattle
In short: (§1)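 Mock-infected MDBK (6 × 10^5 cells/mL; MEM-E, 10% horse serum, 1 mM pyruvate) or BHK (1 × 10^6 cells/mL; MEM-E, 10% FBS) cells were incubated at 37 °C, 5% CO2 with serial dilutions from 100 µM, 1:5. Viability by MTT after 48–96 h. CC50 from linear regression against untreated controls.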

[7] = tested on: Bovine viral diarrhea virus 1; test: Antiviral activity against Bovine viral diarrhea virus infected in MDBK cells assessed as inhibition of virus-induced cytopathogenicity after 3 to 4 days by MTT assay; format: functional, organism-based; conditions: Bovine viral diarrhea virus isolates and strains
[8] = tested on: Human immunodeficiency virus 1; test: Antiviral activity against HIV1 infected in human MT4 cells assessed as inhibition of virus-induced cytopathogenicity after 4 days by MTT assay; format: functional, organism-based; conditions: Human immunodeficiency virus 1, MT4, 96 h
In short: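 MT-4 cells (1 × 10^4/well in RPMI) were infected acutely with HIV-1 IIIB, 100 CCID50 (m.o.i. 0.01), with serial dilutions from 100 µM, 1:5. After 4 days at 37 °C, protection from virus-induced cytopathogenicity was read by MTT. EC50 came from linear regression against untreated controls.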

[9] = Cytotoxicity against mock-infected BHK21 cells after 48 to 96 hrs by MTT assay; format: functional; conditions: Mesocricetus auratus, BHK-21; in short: as §1

SMILES: COc1ccc(-c2nc3cc(C(F)(F)F)ccc3n2C[C@H]2CCCN3CCCC[C@H]23)cc1
- EC50 (Human alphaherpesvirus 1): > 100 µM
- EC50 (Yellow fever virus): > 100 µM
- EC50 (Vaccinia virus): > 100 µM
- EC50 (Poliovirus 1): > 100 µM
- CC50 [1]: > 100 µM
- CC50 at 96 h [2]: 42 µM
- EC50 [3]: > 100 µM
- EC50 [4]: > 100 µM
- selectivity ratio [5]: > 1.85
- EC50 (Coxsackievirus B5): 54 µM
- EC50 (Reovirus sp.): > 100 µM
- CC50 [6]: 57 µM
- EC50 [7]: > 100 µM
- EC50 [8]: > 100 µM
- CC50 [9]: 30 µM

SMILES: FC(F)(F)c1ccc2c(c1)nc(Cc1ccccc1)n2C[C@@H]1CCCN2CCCC[C@H]12
- EC50 (Human alphaherpesvirus 1): > 100 µM
- EC50 (Yellow fever virus): > 100 µM
- EC50 (Vaccinia virus): > 100 µM
- EC50 (Poliovirus 1): 60 µM
- CC50 [1]: > 100 µM
- CC50 at 96 h [2]: > 100 µM
- EC50 [3]: > 100 µM
- EC50 [4]: > 100 µM
- selectivity ratio [5]: > 10
- EC50 (Coxsackievirus B5): 10 µM
- EC50 (Reovirus sp.): > 100 µM
- CC50 [6]: > 100 µM
- EC50 [7]: > 100 µM
- EC50 [8]: > 100 µM
- CC50 [9]: 15 µM

SMILES: COCCn1c(Cc2ccc(Cl)c(Cl)c2)nc2cc(C(F)(F)F)ccc21
- EC50 (Human alphaherpesvirus 1): > 100 µM
- EC50 (Yellow fever virus): > 100 µM
- EC50 (Vaccinia virus): > 100 µM
- EC50 (Poliovirus 1): > 100 µM
- CC50 [1]: > 100 µM
- CC50 at 96 h [2]: > 100 µM
- EC50 [3]: > 100 µM
- EC50 [4]: > 100 µM
- selectivity ratio [5]: > 8.33
- EC50 (Coxsackievirus B5): 12 µM
- EC50 (Reovirus sp.): > 100 µM
- CC50 [6]: > 100 µM
- EC50 [7]: > 100 µM
- EC50 [8]: > 100 µM
- CC50 [9]: > 100 µM

SMILES: Cc1nc2cc(C(F)(F)F)ccc2n1C[C@@H]1CCCN2CCCC[C@H]12
- EC50 (Human alphaherpesvirus 1): > 100 µM
- EC50 (Yellow fever virus): 27 µM
- EC50 (Vaccinia virus): 23 µM
- EC50 (Poliovirus 1): > 100 µM
- CC50 [1]: > 100 µM
- CC50 at 96 h [2]: > 100 µM
- EC50 [3]: > 100 µM
- EC50 [4]: > 100 µM
- selectivity ratio [5]: > 2.13
- EC50 (Coxsackievirus B5): 47 µM
- EC50 (Reovirus sp.): > 100 µM
- CC50 [6]: > 100 µM
- EC50 [7]: > 100 µM
- EC50 [8]: > 100 µM
- CC50 [9]: > 100 µM

SMILES: Nc1ccc(Cc2nc3ccccc3[nH]2)cc1
- EC50 (Human alphaherpesvirus 1): > 100 µM
- EC50 (Yellow fever virus): > 100 µM
- EC50 (Vaccinia virus): > 100 µM
- EC50 (Poliovirus 1): 58 µM
- CC50 [1]: > 100 µM
- CC50 at 96 h [2]: > 100 µM
- EC50 [3]: > 100 µM
- EC50 [4]: > 100 µM
- selectivity ratio [5]: > 5.88
- EC50 (Coxsackievirus B5): 17 µM
- EC50 (Reovirus sp.): > 100 µM
- CC50 [6]: > 100 µM
- EC50 [7]: > 100 µM
- EC50 [8]: > 100 µM
- CC50 [9]: > 100 µM

SMILES: FC(F)(F)c1ccc2[nH]c(Cc3ccc(Cl)cc3)nc2c1
- EC50 (Human alphaherpesvirus 1): > 100 µM
- EC50 (Yellow fever virus): > 100 µM
- EC50 (Vaccinia virus): > 100 µM
- EC50 (Poliovirus 1): > 100 µM
- CC50 [1]: 70 µM
- CC50 at 96 h [2]: > 100 µM
- EC50 [3]: > 100 µM
- EC50 [4]: > 100 µM
- selectivity ratio [5]: 2.69
- EC50 (Coxsackievirus B5): 26 µM
- EC50 (Reovirus sp.): > 100 µM
- CC50 [6]: 16 µM
- EC50 [7]: > 100 µM
- EC50 [8]: > 100 µM
- CC50 [9]: 20 µM

SMILES: Clc1ccc2nc(-c3ccccc3)n([C@@H]3CCCN4CCCC[C@H]34)c2c1
- EC50 (Human alphaherpesvirus 1): > 100 µM
- EC50 (Yellow fever virus): > 100 µM
- EC50 (Vaccinia virus): > 100 µM
- EC50 (Poliovirus 1): > 100 µM
- CC50 [1]: ≥ 100 µM
- CC50 at 96 h [2]: > 100 µM
- EC50 [3]: > 100 µM
- EC50 [4]: > 100 µM
- selectivity ratio [5]: > 3.12
- EC50 (Coxsackievirus B5): 32 µM
- EC50 (Reovirus sp.): > 100 µM
- CC50 [6]: > 100 µM
- EC50 [7]: 40 µM
- EC50 [8]: > 100 µM
- CC50 [9]: > 100 µM

SMILES: c1ccc2[nH]c(CC3CCCC3)nc2c1
- EC50 (Human alphaherpesvirus 1): > 100 µM
- EC50 (Yellow fever virus): > 100 µM
- EC50 (Vaccinia virus): > 100 µM
- EC50 (Poliovirus 1): > 100 µM
- CC50 [1]: > 100 µM
- CC50 at 96 h [2]: > 100 µM
- EC50 [3]: > 100 µM
- EC50 [4]: > 100 µM
- selectivity ratio [5]: > 4.76
- EC50 (Coxsackievirus B5): 21 µM
- EC50 (Reovirus sp.): > 100 µM
- CC50 [6]: > 100 µM
- EC50 [7]: > 100 µM
- EC50 [8]: > 100 µM
- CC50 [9]: > 100 µM

SMILES: C[C@@]1(O)[C@H](O)[C@@H](CO)O[C@H]1n1cnc2c(=O)[nH]c(N)nc21 [2'-B-METHYL-GUANOSINE]
- EC50 (Human alphaherpesvirus 1): > 100 µM
- EC50 (Yellow fever virus): > 100 µM
- EC50 (Vaccinia virus): > 100 µM
- EC50 (Poliovirus 1): > 100 µM
- CC50 [1]: > 100 µM
- CC50 at 96 h [2]: > 100 µM
- EC50 [3]: > 100 µM
- EC50 [4]: > 100 µM
- selectivity ratio [5]: > 5
- EC50 (Coxsackievirus B5): 20 µM
- EC50 (Reovirus sp.): 2.4 µM
- CC50 [6]: > 100 µM
- CC50 [9]: 90 µM

SMILES: FC(F)(F)c1ccc2c(c1)nc(Cc1ccc(Cl)c(Cl)c1)n2C[C@H]1CCCN2CCCC[C@H]12
- EC50 (Human alphaherpesvirus 1): > 100 µM
- EC50 (Yellow fever virus): > 100 µM
- EC50 (Vaccinia virus): > 100 µM
- EC50 (Poliovirus 1): > 100 µM
- CC50 [1]: > 100 µM
- CC50 at 96 h [2]: 4 µM
- EC50 [3]: > 100 µM
- EC50 [4]: > 100 µM
- EC50 (Coxsackievirus B5): > 100 µM
- EC50 (Reovirus sp.): > 100 µM
- CC50 [6]: > 100 µM
- EC50 [7]: > 100 µM
- EC50 [8]: > 100 µM
- CC50 [9]: 34 µM

SMILES: CC(=O)Nc1ccc(Cc2nc3cc(C(F)(F)F)ccc3[nH]2)cc1
- EC50 (Human alphaherpesvirus 1): > 100 µM
- EC50 (Yellow fever virus): > 100 µM
- EC50 (Vaccinia virus): > 100 µM
- EC50 (Poliovirus 1): > 100 µM
- CC50 [1]: > 100 µM
- CC50 at 96 h [2]: > 100 µM
- EC50 [3]: > 100 µM
- EC50 [4]: > 100 µM
- EC50 (Coxsackievirus B5): > 100 µM
- EC50 (Reovirus sp.): > 100 µM
- CC50 [6]: > 100 µM
- EC50 [7]: > 100 µM
- EC50 [8]: > 100 µM
- CC50 [9]: > 100 µM

SMILES: COc1ccc(Cc2nc3cc(C(F)(F)F)ccc3n2C[C@@H]2CCCN3CCCC[C@H]23)cc1
- EC50 (Human alphaherpesvirus 1): > 100 µM
- EC50 (Yellow fever virus): > 100 µM
- EC50 (Vaccinia virus): > 100 µM
- EC50 (Poliovirus 1): > 100 µM
- CC50 [1]: 89 µM
- CC50 at 96 h [2]: 77 µM
- EC50 [3]: > 100 µM
- EC50 [4]: > 100 µM
- EC50 (Coxsackievirus B5): > 100 µM
- EC50 (Reovirus sp.): > 100 µM
- CC50 [6]: > 100 µM
- EC50 [7]: > 100 µM
- EC50 [8]: > 100 µM
- CC50 [9]: > 100 µM
